What all share (format): functional, cell-based
One test has as its system NB-4. Description: Cytotoxicity against human NB4 cells assessed as growth inhibition after 72 hrs by MTT assay. As to conditions: NB-4, 72 h. In a few lines:
(§1)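 2500 cells per well seeded in MEM medium and incubated 24 h. Medium then replaced with fresh medium containing compound at 100 to 1.5625 μM (six 2-fold dilutions). OD595 read after MTT on control wells at 0 and 72 h and on treated wells at 72 h. IC50 taken as the concentration inhibiting 50% of cell growth. Paclitaxel served as positive control.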

The next test concerns A549. The test is described as follows: Cytotoxicity against human A549 cells assessed as growth inhibition after 72 hrs by MTT assay. As to conditions: A549, 72 h. In a few lines: as §1
Background: Formazan colour is commonly taken as a measure of viable cells.

Another test concerns PC-3. The test is described as follows: Cytotoxicity against human PC3 cells assessed as growth inhibition after 72 hrs by MTT assay. As to conditions: PC-3, 72 h. In a few lines: as §1
Test [1] can be described thus: Cytotoxicity against human SH-SY5Y cells assessed as growth inhibition after 72 hrs by MTT assay. In a few lines:
as §1

A further test has as its system MCF7. The test is described as follows: Cytotoxicity against human MCF7 cells assessed as growth inhibition after 72 hrs by MTT assay. As to conditions: MCF7, 72 h. In outline: as §1

pIC50: −log10 of the molar value. Where only a bound is given, the exact number is not on record here.

As a reminder, the pIC50 is the IC50 on a negative log10 scale, so that one unit is a factor of ten. `COC(=O)c1cc(O)cc2oc(-c3ccc(OC)cc3)cc(=O)c12`: the negative-log IC50 (pIC50) with NB-4 was 5.66; in the test on A549 it was 5.17; with PC-3 it was 5.32; in test [1], 5.60; in the test with MCF7, 5.64.
As to `COC(=O)[C@@]1(O)c2c(oc(-c3ccc(O)cc3)cc2=O)OC=C[C@@H]1O`, the pIC50 is below 5.00 in the test on NB-4; 5.14 with A549; 5.17 in the test with PC-3; below 5.00 in test [1]; below 5.00 in the test on MCF7.
On to `O=C(OC[C@H]1O[C@@H](Oc2c(-c3ccc(O)cc3)oc3cc(O)cc(O)c3c2=O)[C@H](O)[C@@H](O)[C@@H]1O)c1ccc(O)cc1`, for which the pIC50 with NB-4 was 5.33; in the test on A549, below 5.00; with PC-3, below 5.00; in test [1], 5.09; with MCF7, 5.14.
For `COc1ccc([C@@H]2COc3cc(OC)c(O)cc3[C@H]2O)cc1`, the negative logarithm of the IC50 (pIC50) (with NB-4; with A549; with PC-3; in test [1]; with MCF7) was below 5.00 throughout.
As to `COc1ccc2c(c1CCO)O[C@@H](c1ccc(O)cc1O)CC2`, the pIC50 (in the test with NB-4; in the test with A549; in the test with PC-3; in test [1]; with MCF7) was below 5.00 throughout.
In the case of `COc1cc2c(=O)cc(-c3ccc(O)c(O)c3)oc2c(C(C)=O)c1OC`, the negative logarithm of the IC50 (pIC50) with NB-4 was 5.44; in the test with A549, 5.92; in the test with PC-3, 5.08; in test [1], 5.37; in the test with MCF7 it was 5.55.
In the same order, the values of `COc1cc(/C=C/Cc2ccc(O)c(OC)c2OC)cc2c1OCO2` are below 5.00, below 5.00, below 5.00, below 5.00 and below 5.00.
In the same order, the values of `COc1cc2c(cc1OC)[C@@H](O)[C@H](c1ccc(O)cc1)CO2` are below 5.00, below 5.00, below 5.00, below 5.00 and below 5.00.
For the compound `CC(=O)O[C@H]1C(=O)[C@@]2(C)[C@H]([C@H](OC(=O)c3ccccc3)[C@]3(O)C[C@H](OC(=O)[C@H](O)[C@@H](NC(=O)c4ccccc4)c4ccccc4)C(C)=C1C3(C)C)[C@]1(OC(C)=O)CO[C@@H]1C[C@@H]2O` [PACLITAXEL], the negative logarithm of the IC50 (pIC50) in test [1] is 6.70.
`COc1c(O)ccc(C/C=C/c2ccc3c(c2)OCO3)c1OC`: the negative logarithm of the IC50 (pIC50) (in the test on NB-4; with A549; in the test with PC-3; in test [1]; in the test with MCF7) was below 5.00 each time.
